In ChEMBL document CHEMBL1155143, “Interaction of the GraRS two-component system with the VraFG ABC transporter to support vancomycin-intermediate resistance in Staphylococcus aureus” (2007):
In brackets after ≈: the same amount, converted by molar mass. Activity calls are given as the source filed them. The calls are words filed in the database; no cut-off is given here.

Assays:
Staphylococcus aureus [1] = test: Antimicrobial activity against wild type vancomycin-intermediate resistant Staphylococcus aureus Mu50 expressing pEPSA5graRS1 plasmid by microdilution assay
Staphylococcus aureus [2] = test: Antimicrobial activity against methicillin-resistant Staphylococcus aureus COL graR mutant assessed as hypersensitivity at 1 ug/ml; format: functional, organism-based
Summary of the method: (§1)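 Overnight CSMHB cultures (Mueller-Hinton broth with 25 μg/ml Ca2+ and 12.5 μg/ml Mg2+) were adjusted to A650 1.1 (~10^9 CFU/ml). They were diluted 200 μl per 7 ml CSMHB with or without 1 μg/ml vancomycin, and growth curves were plotted as A650 over time. Plasmid-carrying strains received 10 μg/ml chloramphenicol.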

Staphylococcus aureus [3] = test: Antimicrobial activity against methicillin-resistant Staphylococcus aureus sacol1355 mutant assessed as hypersensitivity at 1 ug/ml; format: functional, organism-based; summary of the method: as §1
Staphylococcus aureus [4] = test: Antimicrobial activity against methicillin-resistant Staphylococcus aureus sacol2358 mutant assessed as hypersensitivity at 1 ug/ml; format: functional, organism-based; summary of the method: as §1
Staphylococcus aureus [5] = test: Antimicrobial activity against vancomycin-intermediate resistant Staphylococcus aureus Mu50 vraG mutant expressing pEPSA5graRS1 plasmid by microdilution assay
Staphylococcus aureus [6] = test: Antimicrobial activity against wild type vancomycin-intermediate resistant Staphylococcus aureus Mu50 by microdilution assay; format: functional
Summary of the method: (§2)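 Standardized CLSI broth microdilution was run in CSMHB with 10^5 CFU/ml inoculum and scored at 48 h. Values are medians of at least three independent experiments. Daptomycin MICs for Mu50 strains were read by Etest per the supplied protocol instead of microdilution.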

Staphylococcus aureus [7] = test: Antimicrobial activity against methicillin-resistant Staphylococcus aureus sacol2646 mutant assessed as hypersensitivity at 1 ug/ml; format: functional, organism-based; summary of the method: as §1
Staphylococcus aureus [8] = test: Antimicrobial activity against wild type vancomycin-intermediate resistant Staphylococcus aureus Mu50 expressing pEPSA5graRS2 plasmid by microdilution assay
Staphylococcus aureus [9] = test: Antimicrobial activity against wild type methicillin-resistant Staphylococcus aureus COL expressing pEPSA5graRS1 plasmid by microdilution assay
Staphylococcus aureus [10] = test: Antimicrobial activity against methicillin-resistant Staphylococcus aureus COL assessed as hypersensitivity at 1 ug/ml; format: functional, organism-based; summary of the method: as §1
Staphylococcus aureus [11] = test: Antimicrobial activity against wild type vancomycin-intermediate resistant Staphylococcus aureus Mu50 expressing pEPSA5graFG1 plasmid by microdilution assay
Staphylococcus aureus [12] = test: Antimicrobial activity against wild type vancomycin-intermediate resistant Staphylococcus aureus Mu50 expressing pEPSA5 plasmid by microdilution assay
Staphylococcus aureus [13] = test: Antimicrobial activity against methicillin-susceptible Staphylococcus aureus RN6390 graR by microdilution assay; format: functional, organism-based; summary of the method: as §2
Staphylococcus aureus [14] = test: Antimicrobial activity against methicillin-resistant Staphylococcus aureus COL graS mutant by microdilution assay; format: functional, organism-based; summary of the method: as §2
Staphylococcus aureus [15] = test: Antimicrobial activity against wild type methicillin-susceptible Staphylococcus aureus RN6390 by microdilution assay; format: functional, organism-based; summary of the method: as §2
Staphylococcus aureus [16] = test: Antimicrobial activity against methicillin-susceptible Staphylococcus aureus RN6390 vraG by microdilution assay; format: functional, organism-based; summary of the method: as §2
Staphylococcus aureus [17] = test: Antimicrobial activity against vancomycin-intermediate resistant Staphylococcus aureus Mu50 vraG mutant microdilution assay; format: functional; summary of the method: as §2
Staphylococcus aureus [18] = details: COL
Staphylococcus aureus [19] = test: Antimicrobial activity against vancomycin-intermediate resistant Staphylococcus aureus Mu50 graR mutant microdilution assay; format: functional; summary of the method: as §2
Staphylococcus aureus [20] = test: Antimicrobial activity against wild type methicillin-resistant Staphylococcus aureus COL expressing pEPSA5vraFG1 plasmid by microdilution assay; format: functional, organism-based
Summary of the method: (§3)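 CLSI broth microdilution was run in CSMHB with 10^5 CFU/ml for strains carrying pEPSA5-based plasmids. Chloramphenicol 10 μg/ml maintained the plasmid, and growth was scored at 72 h. Media were used with or without 0.5% xylose or glucose. MIC is the median over all conditions from three independent experiments.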

Staphylococcus aureus [21] = test: Antimicrobial activity against wild type methicillin-resistant Staphylococcus aureus COL expressing pEPSA5 plasmid by microdilution assay; format: functional, organism-based; summary of the method: as §3
Staphylococcus aureus [22] = test: Antimicrobial activity against wild type methicillin-resistant Staphylococcus aureus COL expressing pEPSA5vraFG2 plasmid by microdilution assay; format: functional, organism-based; summary of the method: as §3
Staphylococcus aureus [23] = test: Antimicrobial activity against methicillin-susceptible Staphylococcus aureus RN6390 graS by microdilution assay; format: functional, organism-based; summary of the method: as §2
Staphylococcus aureus [24] = test: Antimicrobial activity against wild type methicillin-resistant Staphylococcus aureus COL by microdilution assay; format: functional, organism-based; summary of the method: as §2
Staphylococcus aureus [25] = test: Antimicrobial activity against wild type methicillin-resistant Staphylococcus aureus COL expressing pEPSA5graRS2 plasmid by microdilution assay; format: functional, organism-based; summary of the method: as §3
Staphylococcus aureus [26] = test: Antimicrobial activity against methicillin-resistant Staphylococcus aureus COL vraG mutant by microdilution assay; format: functional, organism-based; summary of the method: as §2
Staphylococcus aureus [27] = test: Antimicrobial activity against methicillin-resistant Staphylococcus aureus COL graR mutant by microdilution assay; format: functional, organism-based; summary of the method: as §2

Row | Compound | MIC (Staphylococcus aureus [6]) | MIC (Staphylococcus aureus [17]) | MIC (Staphylococcus aureus [19]) | also measured
1 | CN[C@H](CC(C)C)C(=O)N[C@H]1C(=O)N[C@@H](CC(N)=O)C(=O)N[C@H]2C(=O)N[C@H]3C(=O)N[C@H](C(=O)N[C@H](C(=O)O)c4cc(O)cc(O)c4-c4cc3ccc4O)[C@H](O)c3ccc(c(Cl)c3)Oc3cc2cc(c3O[C@@H]2O[C@H](CO)[C@@H](O)[C@H](O)[C@H]2O[C@H]2C[C@](C)(N)[C@H](O)[C@H](C)O2)Oc2ccc(cc2Cl)[C@H]1O [VANCOMYCIN] | 8 µg/mL (≈ 5.52 µM) | – | – | MIC (Staphylococcus aureus [1]): 8 µg/mL (≈ 5.52 µM); Activity (Staphylococcus aureus [2]): Active; Activity (Staphylococcus aureus [3]): inactive; Activity (Staphylococcus aureus [4]): inactive; MIC (Staphylococcus aureus [5]): 8 µg/mL (≈ 5.52 µM); Activity (Staphylococcus aureus [7]): inactive; MIC (Staphylococcus aureus [8]): 8 µg/mL (≈ 5.52 µM); MIC (Staphylococcus aureus [9]): 8 µg/mL (≈ 5.52 µM); Activity (Staphylococcus aureus [10]): inactive; MIC (Staphylococcus aureus [11]): 8 µg/mL (≈ 5.52 µM); MIC (Staphylococcus aureus [12]): 8 µg/mL (≈ 5.52 µM)
2 | POLYMYXIN B | 128 µg/mL | 16 µg/mL | 16 µg/mL | MIC (Staphylococcus aureus [13]): 4 µg/mL; MIC (Staphylococcus aureus [14]): 8 µg/mL; MIC (Staphylococcus aureus [15]): 32 µg/mL; MIC (Staphylococcus aureus [16]): 4 µg/mL; MIC (Staphylococcus aureus [18]): 128 µg/mL; MIC (Staphylococcus aureus [20]): 64 µg/mL; MIC (Staphylococcus aureus [21]): 64 µg/mL; MIC (Staphylococcus aureus [22]): 64 µg/mL; MIC (Staphylococcus aureus [23]): 4 µg/mL; MIC (Staphylococcus aureus [24]): 64 µg/mL; MIC (Staphylococcus aureus [25]): 64 µg/mL; MIC (Staphylococcus aureus [26]): 8 µg/mL; MIC (Staphylococcus aureus [27]): 8 µg/mL
3 | CC[C@H](C)[C@@H]1NC(=O)[C@H](CO)NC(=O)[C@@H]2CCCN2C(=O)[C@H](C)NC(=O)CNC(=O)[C@H](CC(C)C)NC(=O)[C@H](CCCCN)N[C@H](CCCCN)NC(=O)[C@H](CCSC)NC(=O)[C@H](CCCNC(=N)N)NC(=O)[C@H](Cc2c[nH]c3ccccc23)NC(=O)[C@H](CCC(N)=O)NC(=O)[C@H](Cc2c[nH]c3ccccc23)NC(=O)[C@H](CCCNC(=N)N)NC(=O)[C@H](CCCNC(=N)N)NC(=O)[C@@H](NC(=O)[C@H](CCCCN)NC(=O)[C@@H](N)Cc2ccccc2)CSSC[C@@H](C(=O)N[C@H](C(=O)N[C@@H](CCCNC(=N)N)C(=O)N[C@@H](C)C(=O)N[C@@H](Cc2ccccc2)C(=O)O)C(C)C)NC(=O)[C@H]([C@@H](C)O)NC1=O [LACTOFERRICIN] | ≥ 512 µg/mL | ≥ 512 µg/mL | ≥ 512 µg/mL | –
4 | N[C@@H]1CONC1=O [CYCLOSERINE] | 128 µg/mL (≈ 1250 µM) | 64 µg/mL (≈ 627 µM) | 64 µg/mL (≈ 627 µM) | –
5 | C/C(=C\C(=O)OCCCCCCCCC(=O)O)C[C@@H]1OC[C@H](C[C@@H]2O[C@H]2[C@@H](C)[C@H](C)O)[C@@H](O)[C@H]1O [MUPIROCIN] | 0.25 µg/mL (≈ 0.499 µM) | 0.25 µg/mL (≈ 0.499 µM) | 0.25 µg/mL (≈ 0.499 µM) | –
6 | NC[C@H]1O[C@H](O[C@H]2[C@H](O)[C@@H](O[C@H]3O[C@H](CO)[C@@H](O)[C@H](N)[C@H]3O)[C@H](N)C[C@@H]2N)[C@H](N)C[C@@H]1O [TOBRAMYCIN] | ≥ 2050 µg/mL | ≥ 2050 µg/mL | ≥ 2050 µg/mL | –
7 | CO[C@@H]1[C@@H](OC(N)=O)[C@@H](O)[C@H](Oc2ccc3c(O)c(NC(=O)c4ccc(O)c(CC=C(C)C)c4)c(=O)oc3c2C)OC1(C)C [NOVOBIOCIN] | 0.125 µg/mL (≈ 0.204 µM) | 0.125 µg/mL (≈ 0.204 µM) | 0.25 µg/mL (≈ 0.408 µM) | –
8 | Cc1onc(-c2ccccc2)c1C(=O)N[C@@H]1C(=O)N2[C@@H]1SC(C)(C)[C@@H]2C(=O)O [OXACILLIN] | 512 µg/mL (≈ 1280 µM) | 1020 µg/mL (≈ 2550 µM) | 256 µg/mL (≈ 638 µM) | –
9 | CC[C@H]1OC(=O)[C@H](C)[C@@H](O[C@H]2C[C@@](C)(OC)[C@@H](O)[C@H](C)O2)[C@H](C)[C@@H](O[C@@H]2O[C@H](C)C[C@H](N(C)C)[C@H]2O)[C@](C)(O)C[C@@H](C)C(=O)[C@H](C)[C@@H](O)[C@]1(C)O [ERYTHROMYCIN] | ≥ 2050 µg/mL | ≥ 2050 µg/mL | 1020 µg/mL (≈ 1400 µM) | –
10 | CCCCCCCCCC(=O)N[C@@H](Cc1c[nH]c2ccccc12)C(=O)N[C@H](CC(N)=O)C(=O)N[C@@H](CC(=O)O)C(=O)N[C@@H]1C(=O)NCC(=O)N[C@@H](CCCN)C(=O)N[C@@H](CC(=O)O)C(=O)N[C@H](C)C(=O)N[C@@H](CC(=O)O)C(=O)NCC(=O)N[C@H](CO)C(=O)N[C@@H]([C@H](C)CC(=O)O)C(=O)N[C@@H](CC(=O)c2ccccc2N)C(=O)O[C@@H]1C | 2 µg/mL (≈ 1.23 µM) | 2 µg/mL (≈ 1.23 µM) | 1 µg/mL (≈ 0.617 µM) | –
11 | COc1cc(Cc2cnc(N)nc2N)cc(OC)c1OC [TRIMETHOPRIM] | 4 µg/mL (≈ 13.8 µM) | 4 µg/mL (≈ 13.8 µM) | 2 µg/mL (≈ 6.89 µM) | –
12 | C[C@@H]1O[C@@H]1P(=O)(O)O [FOSFOMYCIN] | 1020 µg/mL (≈ 7420 µM) | 1020 µg/mL (≈ 7420 µM) | 1020 µg/mL (≈ 7420 µM) | –
13 | CN(C)[C@@H]1C(O)=C(C(N)=O)C(=O)[C@@]2(O)C(O)=C3C(=O)c4c(O)cccc4[C@@](C)(O)[C@H]3C[C@@H]12 [TETRACYCLINE] | 64 µg/mL (≈ 144 µM) | 64 µg/mL (≈ 144 µM) | 128 µg/mL (≈ 288 µM) | –
14 | CO[C@H]1/C=C/O[C@@]2(C)Oc3c(C)c(O)c4c(O)c(c(/C=N/N5CCN(C)CC5)c(O)c4c3C2=O)NC(=O)/C(C)=C\C=C\[C@H](C)[C@H](O)[C@@H](C)[C@@H](O)[C@@H](C)[C@H](OC(C)=O)[C@@H]1C [RIFAMPIN] | 1020 µg/mL (≈ 1240 µM) | 1020 µg/mL (≈ 1240 µM) | 1020 µg/mL (≈ 1240 µM) | –
15 | O=C(O)c1cn(C2CC2)c2cc(N3CCNCC3)c(F)cc2c1=O [CIPROFLOXACIN] | 32 µg/mL (≈ 96.6 µM) | 64 µg/mL (≈ 193 µM) | 64 µg/mL (≈ 193 µM) | –
16 | O=C(N[C@H](CO)[C@H](O)c1ccc([N+](=O)[O-])cc1)C(Cl)Cl [CHLORAMPHENICOL] | 8 µg/mL (≈ 24.8 µM) | 8 µg/mL (≈ 24.8 µM) | 8 µg/mL (≈ 24.8 µM) | –
